In brackets after ≈: the same amount, converted by molar mass. Values belong to the molecule of their own block, whether it stands above or below them. Activity calls are given as the source filed them. The calls are words filed in the database; no cut-off is given here.
Legend:
[1] = target: T1, Tyrosine-protein kinase BTK (Homo sapiens, UniProt Q06187); assay: Inhibition of Btk (unknown origin) after 1 hr by HTRF assay
How it was run: (§1)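 Recombinant kinases tested by HTRF KinEase protocol. Enzyme preincubated with inhibitor for a fixed 10 min. IC50 values are means of duplicates.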

[2] = target: T1, Tyrosine-protein kinase BTK; assay: Irreversible inhibition of Btk phosphorylation at Tyr551 in human Ramos cells at 1 uM incubated for 1 hr followed by compound washout with fresh media measured after 2 hrs by Western blot analysis; format: cell-based
How it was run: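 Ramos cells (5 × 10⁵) seeded overnight, treated with compound 1 h, then washed out with fresh media for 2 h. Cells stimulated with goat anti-human IgM for 3−5 min, lysed by boiling in SDS buffer, and Btk Tyr551 phosphorylation assessed by Western blot.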

[3] = target: Tyrosine-protein kinase JAK3 (Homo sapiens, UniProt P52333); assay: Inhibition of Jak3 (unknown origin) after 1 hr by HTRF assay; how it was run: as §1
[4] = target: Receptor tyrosine-protein kinase erbB-2 (Homo sapiens, UniProt P04626); assay: Inhibition of HER2 (unknown origin) after 1 hr by HTRF assay; how it was run: as §1
[5] = Clearance in mouse liver microsomes by LC-MS/MS analysis; format: ADME; conditions: read-out: CLH
How it was run: (§2)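 Liver microsomes incubated with compound and NADPH at 37 °C. Samples taken at several time points, centrifuged, and supernatants analyzed by LC−MS/MS. t1/2 and CL calculated by first-order kinetics. Testosterone, propranolol and clozapine served as positive controls.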

[6] = Half life in ICR mouse at 1 mg/kg, iv by LC-MS analysis; format: ADME, organism-based; design: dose 1 mg/kg, route intravenous; conditions: in vivo
How it was run: (§3)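 ICR mice (n = 3) given a single intravenous injection at 1 mg/kg. Blood sampled at various time points and analyzed by LC−MS to derive t1/2, CL and Vss.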

[7] = Cytotoxicity against human Pfeiffer cells assessed as growth inhibition after 72 hrs by CellTiter-Glo luminescent cell viability assay; format: functional; conditions: Homo sapiens, Pfeiffer, 72 h
How it was run: (§4)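 Lymphoma cells seeded at 5000 cells/well, incubated 24 h, then exposed to compounds for 72 h. Viability read by CellTiter-Glo luminescence. GI50 from dose−response curves, mean of two or three independent experiments in triplicate.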

[8] = target: T1, Tyrosine-protein kinase BTK; assay: Inhibition of Btk phosphorylation at Tyr551 in human Ramos cells after 1 hr by Western blot analysis; format: cell-based
[9] = Half life in mouse liver microsomes by LC-MS/MS analysis; format: ADME; how it was run: as §2
[10] = target: T1, Tyrosine-protein kinase BTK; assay: Inhibition of Btk in human Ramos cells assessed as inhibition of PLC-gamma2 phosphorylation at Tyr1217 after 1 hr by Western blot analysis; format: cell-based
[11] = Cytotoxicity against human DOHH2 cells assessed as growth inhibition after 72 hrs by CellTiter-Glo luminescent cell viability assay; format: functional, DOHH-2; conditions: Homo sapiens, DOHH-2, 72 h; how it was run: as §4
[12] = target: Tyrosine-protein kinase Blk (Homo sapiens, UniProt P51451); assay: Inhibition of Blk (unknown origin) after 1 hr by HTRF assay; how it was run: as §1
[13] = tested on: Liver microsomes (Mus musculus); assay: Clearance in mouse liver microsomes by LC-MS/MS analysis
[14] = target: Receptor tyrosine-protein kinase erbB-4 (Homo sapiens, UniProt Q15303); assay: Inhibition of HER4 (unknown origin) after 1 hr by HTRF assay; how it was run: as §1
[15] = target: Epidermal growth factor receptor (Homo sapiens, UniProt P00533); assay: Inhibition of EGFR (unknown origin) after 1 hr by HTRF assay
How it was run: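 Commercial recombinant kinase, assayed in the HTRF KinEase format following the kit protocol. Enzyme and inhibitor were preincubated for a fixed 10 min before the reaction.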

[16] = Clearance in ICR mouse at 1 mg/kg, iv by LC-MS analysis; format: ADME, organism-based; design: dose 1 mg/kg, route intravenous; conditions: in vivo; how it was run: as §3
[17] = Stability of the compound in FaSSIF assessed as compound remaining at 1 uM measured at 24 hrs by LC-MS analysis; format: ADME; conditions: read-out: Stability
How it was run: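 Compound solutions in FaSSIF shaken at 350 rpm at 37 °C. Samples taken at 2, 6, 10 and 24 h and quantified by LC−MS as % remaining.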

[18] = Cytotoxicity against human SU-DHL6 cells assessed as growth inhibition after 72 hrs by CellTiter-Glo luminescent cell viability assay; format: functional, SU-DHL-6; conditions: Homo sapiens, SU-DHL-6, 72 h; how it was run: as §4
[19] = target: Cytoplasmic tyrosine-protein kinase BMX (Homo sapiens, UniProt P51813); assay: Inhibition of Bmx (unknown origin) after 1 hr by HTRF assay; how it was run: as §1
[20] = target: Tyrosine-protein kinase ITK/TSK (Homo sapiens, UniProt Q08881); assay: Inhibition of Itk (unknown origin) after 1 hr by HTRF assay; how it was run: as §1
[21] = target: T1, Tyrosine-protein kinase BTK; assay: Binding affinity to Btk kinase domain (387 to 659) (unknown origin) assessed as compound-protein covalent adduct formation at 1:3 protein to compound molar ratio at 4 degC after 1 hr by LC-MS analysis
How it was run: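 Btk kinase domain (residues 387−659, MW 32136) incubated with 3 equiv of compound at 4 °C for 1 h. Mass spectrometry of the intact protein checked for mass peak shift consistent with 1-to-1 protein−compound adducts.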

[22] = target: Tyrosine-protein kinase Tec (Homo sapiens, UniProt P42680); assay: Inhibition of Tec (unknown origin) after 1 hr by HTRF assay; how it was run: as §1
[23] = target: Tyrosine-protein kinase TXK (Homo sapiens, UniProt P42681); assay: Inhibition of Rlk (unknown origin) after 1 hr by HTRF assay; how it was run: as §1
[24] = Volume of distribution at steady state in ICR mouse at 1 mg/kg, iv by LC-MS analysis; format: ADME, organism-based; design: dose 1 mg/kg, route intravenous; conditions: in vivo, read-out: Vdss; how it was run: as §3
WSU-NHL = assay: Cytotoxicity against human WSU-NHL cells assessed as growth inhibition after 72 hrs by CellTiter-Glo luminescent cell viability assay; format: functional; how it was run: as §4
[25] = Solubility of the compound in FaSSIF; format: ADME

T1 sequence (Q06187 whole entry): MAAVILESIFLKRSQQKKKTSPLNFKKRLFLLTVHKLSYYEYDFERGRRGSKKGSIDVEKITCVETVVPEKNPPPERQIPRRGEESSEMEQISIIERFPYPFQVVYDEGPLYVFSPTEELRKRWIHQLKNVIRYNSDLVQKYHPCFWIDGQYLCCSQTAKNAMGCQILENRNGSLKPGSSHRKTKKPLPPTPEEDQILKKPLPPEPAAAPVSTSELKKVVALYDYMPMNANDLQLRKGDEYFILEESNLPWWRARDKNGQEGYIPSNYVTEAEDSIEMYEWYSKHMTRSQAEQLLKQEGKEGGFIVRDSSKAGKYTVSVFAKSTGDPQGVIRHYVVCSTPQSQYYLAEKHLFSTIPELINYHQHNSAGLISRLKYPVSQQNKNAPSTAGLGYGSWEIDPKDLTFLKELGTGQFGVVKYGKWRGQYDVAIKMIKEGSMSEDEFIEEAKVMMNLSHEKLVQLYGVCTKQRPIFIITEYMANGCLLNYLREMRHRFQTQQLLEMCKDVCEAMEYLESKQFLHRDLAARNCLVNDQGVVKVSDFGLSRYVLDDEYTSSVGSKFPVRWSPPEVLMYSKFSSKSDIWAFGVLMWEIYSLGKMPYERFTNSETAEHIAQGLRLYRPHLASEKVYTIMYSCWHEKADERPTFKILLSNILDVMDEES
Sequence of Cytoplasmic tyrosine-protein kinase BMX (P51813 whole entry): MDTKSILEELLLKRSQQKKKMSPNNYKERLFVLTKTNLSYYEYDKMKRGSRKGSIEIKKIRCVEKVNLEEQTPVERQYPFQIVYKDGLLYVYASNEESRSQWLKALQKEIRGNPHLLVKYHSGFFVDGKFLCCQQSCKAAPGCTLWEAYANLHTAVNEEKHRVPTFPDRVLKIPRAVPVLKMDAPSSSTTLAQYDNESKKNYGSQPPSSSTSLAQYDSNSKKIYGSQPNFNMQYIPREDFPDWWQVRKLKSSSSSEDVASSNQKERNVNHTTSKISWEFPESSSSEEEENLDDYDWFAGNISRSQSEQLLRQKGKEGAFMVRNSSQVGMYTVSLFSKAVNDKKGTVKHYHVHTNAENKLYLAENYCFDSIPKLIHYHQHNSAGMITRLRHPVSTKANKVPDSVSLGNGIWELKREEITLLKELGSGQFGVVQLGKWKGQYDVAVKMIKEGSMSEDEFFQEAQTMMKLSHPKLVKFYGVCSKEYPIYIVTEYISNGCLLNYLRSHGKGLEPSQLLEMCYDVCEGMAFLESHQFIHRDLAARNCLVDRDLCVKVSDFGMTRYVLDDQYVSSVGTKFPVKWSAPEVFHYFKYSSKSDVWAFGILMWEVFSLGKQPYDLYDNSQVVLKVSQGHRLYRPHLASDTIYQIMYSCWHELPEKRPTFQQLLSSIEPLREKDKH
Sequence of Receptor tyrosine-protein kinase erbB-4 (Q15303 whole entry): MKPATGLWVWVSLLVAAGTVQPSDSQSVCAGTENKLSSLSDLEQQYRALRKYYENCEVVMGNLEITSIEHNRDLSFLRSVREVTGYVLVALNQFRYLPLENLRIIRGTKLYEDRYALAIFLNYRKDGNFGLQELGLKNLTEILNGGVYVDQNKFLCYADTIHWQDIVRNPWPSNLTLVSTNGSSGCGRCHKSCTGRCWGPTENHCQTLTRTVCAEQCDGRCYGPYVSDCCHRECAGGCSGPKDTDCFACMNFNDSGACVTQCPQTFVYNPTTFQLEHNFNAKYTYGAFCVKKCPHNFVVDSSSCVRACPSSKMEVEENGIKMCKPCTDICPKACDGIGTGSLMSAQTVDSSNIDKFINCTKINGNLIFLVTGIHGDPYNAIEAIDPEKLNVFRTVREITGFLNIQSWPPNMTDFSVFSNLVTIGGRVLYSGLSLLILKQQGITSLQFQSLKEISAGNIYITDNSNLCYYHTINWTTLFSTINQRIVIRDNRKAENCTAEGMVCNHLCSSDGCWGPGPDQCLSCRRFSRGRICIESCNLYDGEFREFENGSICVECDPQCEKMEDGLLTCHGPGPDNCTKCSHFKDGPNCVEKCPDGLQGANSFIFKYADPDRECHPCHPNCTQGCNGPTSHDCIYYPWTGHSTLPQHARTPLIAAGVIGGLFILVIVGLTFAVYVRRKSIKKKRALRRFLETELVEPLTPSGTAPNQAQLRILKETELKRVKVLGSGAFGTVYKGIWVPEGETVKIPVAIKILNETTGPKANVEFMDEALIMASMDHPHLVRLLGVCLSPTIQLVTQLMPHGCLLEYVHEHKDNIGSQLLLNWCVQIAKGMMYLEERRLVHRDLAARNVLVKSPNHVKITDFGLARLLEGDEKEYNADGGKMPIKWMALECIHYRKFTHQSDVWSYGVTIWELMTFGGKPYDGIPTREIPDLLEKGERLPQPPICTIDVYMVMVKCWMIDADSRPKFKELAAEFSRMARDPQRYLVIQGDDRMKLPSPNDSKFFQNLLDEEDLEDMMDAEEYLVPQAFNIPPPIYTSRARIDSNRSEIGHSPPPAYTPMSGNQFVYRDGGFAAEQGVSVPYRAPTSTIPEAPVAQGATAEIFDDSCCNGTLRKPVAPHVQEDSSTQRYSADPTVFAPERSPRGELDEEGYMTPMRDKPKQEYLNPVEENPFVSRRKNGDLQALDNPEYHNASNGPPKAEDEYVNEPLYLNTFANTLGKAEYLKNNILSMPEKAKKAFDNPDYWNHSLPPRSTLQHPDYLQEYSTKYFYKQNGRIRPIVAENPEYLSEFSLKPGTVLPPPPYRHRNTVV
Sequence of Tyrosine-protein kinase TXK (P42681 whole entry): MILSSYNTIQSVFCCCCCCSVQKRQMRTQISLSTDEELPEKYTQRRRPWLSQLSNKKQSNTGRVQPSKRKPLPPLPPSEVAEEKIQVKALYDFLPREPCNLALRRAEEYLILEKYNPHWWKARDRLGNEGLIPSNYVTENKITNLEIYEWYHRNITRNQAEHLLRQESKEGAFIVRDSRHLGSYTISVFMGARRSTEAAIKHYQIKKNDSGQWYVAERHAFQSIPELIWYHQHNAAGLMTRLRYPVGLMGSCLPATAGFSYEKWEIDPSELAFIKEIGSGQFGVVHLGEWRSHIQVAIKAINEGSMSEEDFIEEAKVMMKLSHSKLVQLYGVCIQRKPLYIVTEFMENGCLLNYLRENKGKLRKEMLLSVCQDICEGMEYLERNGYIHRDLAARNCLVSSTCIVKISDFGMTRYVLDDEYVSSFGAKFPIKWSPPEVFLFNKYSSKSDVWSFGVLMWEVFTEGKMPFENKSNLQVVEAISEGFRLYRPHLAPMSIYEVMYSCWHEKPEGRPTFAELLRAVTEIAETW
Sequence of Receptor tyrosine-protein kinase erbB-2 (P04626 whole entry): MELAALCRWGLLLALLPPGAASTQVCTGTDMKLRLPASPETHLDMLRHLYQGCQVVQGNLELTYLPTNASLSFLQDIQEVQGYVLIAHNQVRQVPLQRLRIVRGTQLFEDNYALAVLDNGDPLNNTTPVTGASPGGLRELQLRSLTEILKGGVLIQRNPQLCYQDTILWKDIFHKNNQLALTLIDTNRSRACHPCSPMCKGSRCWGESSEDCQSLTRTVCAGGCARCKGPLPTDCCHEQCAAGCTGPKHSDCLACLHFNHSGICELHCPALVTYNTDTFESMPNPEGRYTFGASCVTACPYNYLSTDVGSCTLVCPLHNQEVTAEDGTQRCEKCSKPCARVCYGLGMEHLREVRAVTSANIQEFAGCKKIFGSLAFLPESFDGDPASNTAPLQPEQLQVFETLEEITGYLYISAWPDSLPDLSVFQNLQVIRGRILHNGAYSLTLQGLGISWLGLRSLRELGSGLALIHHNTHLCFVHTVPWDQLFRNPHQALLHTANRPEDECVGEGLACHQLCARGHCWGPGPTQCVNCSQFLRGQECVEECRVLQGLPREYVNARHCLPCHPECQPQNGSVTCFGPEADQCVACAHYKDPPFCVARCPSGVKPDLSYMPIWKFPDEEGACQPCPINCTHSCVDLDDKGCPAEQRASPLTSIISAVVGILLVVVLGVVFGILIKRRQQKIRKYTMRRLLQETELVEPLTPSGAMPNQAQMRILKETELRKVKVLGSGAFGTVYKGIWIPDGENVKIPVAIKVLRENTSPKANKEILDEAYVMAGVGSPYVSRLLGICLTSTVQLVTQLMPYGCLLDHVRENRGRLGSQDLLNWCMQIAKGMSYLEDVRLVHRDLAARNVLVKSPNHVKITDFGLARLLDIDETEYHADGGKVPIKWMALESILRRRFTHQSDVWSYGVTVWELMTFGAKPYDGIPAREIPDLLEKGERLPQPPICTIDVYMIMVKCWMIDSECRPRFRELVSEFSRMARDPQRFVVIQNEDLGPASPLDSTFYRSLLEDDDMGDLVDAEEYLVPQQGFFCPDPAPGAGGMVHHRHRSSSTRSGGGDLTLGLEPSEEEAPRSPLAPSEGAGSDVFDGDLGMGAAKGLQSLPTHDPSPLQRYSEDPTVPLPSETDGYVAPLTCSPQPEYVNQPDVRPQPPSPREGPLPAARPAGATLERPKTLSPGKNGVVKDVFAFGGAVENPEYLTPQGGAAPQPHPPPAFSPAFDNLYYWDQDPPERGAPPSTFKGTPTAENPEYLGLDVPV
Sequence of Tyrosine-protein kinase Blk (P51451 whole entry): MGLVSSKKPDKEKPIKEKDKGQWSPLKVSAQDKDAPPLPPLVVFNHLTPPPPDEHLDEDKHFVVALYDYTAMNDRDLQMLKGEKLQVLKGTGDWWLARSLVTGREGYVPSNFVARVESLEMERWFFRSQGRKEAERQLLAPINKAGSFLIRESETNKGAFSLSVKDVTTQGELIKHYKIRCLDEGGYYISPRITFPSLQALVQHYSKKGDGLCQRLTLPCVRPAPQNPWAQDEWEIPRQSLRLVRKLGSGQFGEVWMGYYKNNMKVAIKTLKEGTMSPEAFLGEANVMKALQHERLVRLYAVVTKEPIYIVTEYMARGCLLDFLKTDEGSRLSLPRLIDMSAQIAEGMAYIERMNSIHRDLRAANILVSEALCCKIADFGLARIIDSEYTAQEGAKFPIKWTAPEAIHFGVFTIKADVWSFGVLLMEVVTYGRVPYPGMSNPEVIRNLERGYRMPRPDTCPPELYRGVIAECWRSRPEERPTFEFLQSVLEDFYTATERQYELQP

Compound: Cc1ccc(NC(=O)c2ccc(Cl)c(C(F)(F)F)c2)cc1C(=O)Nc1cnc(Nc2cccc(N)c2)nc1
IC50 [1]: 9 nM

Compound: Cc1ccc(NC(=O)/C=C/c2ccccc2)cc1C(=O)Nc1cnc(Nc2cccc(N)c2)nc1
IC50 [1]: 24 nM

Compound: Cc1ccc(NC(=O)c2cccc(C(F)(F)F)c2)cc1C(=O)Nc1cnc(NC2CC2)nc1
IC50 [1]: 2150 nM

Compound: Cc1ccc(NC(=O)c2cccc(C(F)(F)F)c2)cc1C(=O)Nc1cnc(Nc2cccc(C(F)(F)F)c2)nc1
IC50 [1]: 304 nM

Compound: CCC(=O)Nc1cccc(Nc2ncc(NC(=O)c3cc(NC(=O)c4cccc(C(F)(F)F)c4)ccc3C)cn2)c1
inhibition [2]: inactive
IC50 [1]: 15 nM

Compound: C=CC(=O)N(C(=O)C=C)c1cccc(Nc2ncc(NC(=O)c3cc(NC(=O)c4cccc(C(F)(F)F)c4)ccc3C)cn2)c1
IC50 [1]: 208 nM

Compound: Cc1ccc(NC(=O)c2cccc(C(F)(F)F)c2)cc1C(=O)Nc1cnc(Nc2cccc(NC(=O)/C=C/CN(C)C)c2)nc1
IC50 [1]: 15 nM

Compound: Cc1ccc(NC(=O)C2CC2)cc1C(=O)Nc1cnc(Nc2cccc(N)c2)nc1
IC50 [1]: 4950 nM

Compound: Cc1ccc(NC(=O)c2cc(Cl)cc(C(F)(F)F)c2)cc1C(=O)Nc1cnc(Nc2cccc(N)c2)nc1
IC50 [1]: 18 nM

Compound: CCC(=O)Nc1ccc(C)c(C(=O)Nc2cnc(Nc3cccc(N)c3)nc2)c1
IC50 [1]: 8560 nM

Compound: COc1cccc(Nc2ncc(NC(=O)c3cc(NC(=O)c4cccc(C(F)(F)F)c4)ccc3C)cn2)c1
IC50 [1]: 53 nM

Compound: Nc1cccc(Nc2ncc(NC(=O)c3cccc(NC(=O)c4cccc(C(F)(F)F)c4)c3)cn2)c1
IC50 [1]: 233 nM

The next lines start with results.

IC50 [1]: 63 nM
Compound: Cc1ccc(NC(=O)Nc2cccc(C(F)(F)F)c2)cc1C(=O)Nc1cnc(Nc2cccc(N)c2)nc1

IC50 [1]: 39 nM
Compound: Cc1ccc(NC(=O)c2ccc3ccccc3c2)cc1C(=O)Nc1cnc(Nc2cccc(N)c2)nc1

IC50 [1]: 22 nM
Compound: C=CC(=O)Nc1cccc(Nc2ncc(NC(=O)c3cc(NC(=O)c4ccc5ccccc5c4)ccc3C)cn2)c1

IC50 [1]: 36 nM
Compound: C/C=C/C(=O)Nc1cccc(Nc2ncc(NC(=O)c3cc(NC(=O)c4cccc(C(F)(F)F)c4)ccc3C)cn2)c1

IC50 [1]: 1410 nM
Compound: CCC(=O)N(C(=O)CC)c1cccc(Nc2ncc(NC(=O)c3cc(NC(=O)c4cccc(C(F)(F)F)c4)ccc3C)cn2)c1

IC50 [3]: 6370 nM
IC50 [4]: 7 nM
microsomal CLint [5]: 28.1 µL/min/mg
half-life [6]: 36 min
IC50 [8]: 13 nM
half-life [9]: 35.4 min
IC50 [10]: 13 nM
IC50 [12]: 4.2 nM
inhibition [2]: Active
CLH [13]: 49.8 mL/min/kg
IC50 [14]: 3.3 nM
IC50 [15]: 7 nM
clearance [16]: 11.5 mL/min/kg
remaining at 24 h, 1 µM [17]: 99%
IC50 [19]: 0.71 nM
IC50 [20]: > 30000 nM
Activity [21]: Active
IC50 [22]: 6.3 nM
IC50 [23]: 1.4 nM
Vd [24]: 0.13 L/kg
IC50 [1]: < 4.4 nM
solubility [25]: 2.23 µM (≈ 1.38 µg/mL)
Compound: C=CC(=O)NCC(=O)Nc1cccc(Nc2ncc(NC(=O)c3cc(NC(=O)c4cccc(C(F)(F)F)c4)ccc3C)cn2)c1
GI50 [7]: 8 nM
GI50 [11]: 40 nM
GI50 [18]: 43 nM
GI50 (WSU-NHL): 29 nM

IC50 [1]: 166 nM
Compound: Cc1ccc(NC(=O)c2cccc(F)c2)cc1C(=O)Nc1cnc(Nc2cccc(N)c2)nc1
